# Experimental data taken from the EternaBench riboswitch data.
# Test system: MS2 coat protein
# Assay: apparent Kd, MS2 coat protein; higher = weaker binding; RNA-MaP array; FMN 200 µM where present
# Summary of the method: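 Green signal from SNAP-549-labelled MS2 coat protein was normalised to red-channel RNA signal and to the median Fmax of control clusters. The protein was titrated from 0.7 or 1.5 nM, doubling to 3 µM, without and then with constant ligand, over designs transcribed by stalled E. coli RNA polymerase on Illumina sequencing-chip clusters, in 100 mM Tris-HCl pH 7.5, 80 mM KCl, 4 mM MgCl2, BSA, DTT, yeast tRNA and Tween-20. The apparent Kd is the median of filtered per-cluster binding-curve fits.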
# [1] = designed as: OFF switch for flavin mononucleotide, no ligand
# [2] = ligand present: flavin mononucleotide, designed as: OFF switch for flavin mononucleotide
# [3] = designed as: ON switch for flavin mononucleotide, no ligand
# [4] = ligand present: flavin mononucleotide, designed as: ON switch for flavin mononucleotide
Sequence,apparent Kd [1] [nM],apparent Kd [2] [nM],apparent Kd [3] [nM],apparent Kd [4] [nM]
GCCGUAAGUGUGAGGAUAUACCUAUGGAUACAUAGGUAGAAGGCACAUGAGGAUCACCCAUGUCCUUAAUCGGC,247,267,,
GCCUAGCUAGGAUAUACCCAGGGUUUGUUCUCUAACGACACACAUGAGGAUCACCCAUGUAGAAGGAGCCGGGA,47.2,41.4,,
GCCUCAGAAUUAAUUGUGAGAAGCAGAAGGCUAUAUCUCAUGUUAAACAUGAGGAUCACCCAUGUAGAGGAUAUGCUAUUACAG,58.9,282,,
GCCUCAGAAUUAAUUGUGAGAAGCAGAAGGCUAUAUCUUAUGUUAGACAUGAGGAUCACCCAUGUAGAGGAUAUGCUGUUACAG,7.84,12,,
GCCUGUGAAGGAUAUACAUGAGGAUCACCCAUGUGGCGGGCAUACCCGCCGAGACCGUGUAGAAGGUCAUAGUA,67.5,57.6,,
GCCUUACUGGUCAGGAUAUACAUUUGUUACUCUUUGUAGAAGGGACAUGAGGAUCACCCAUGUACAUUACAUUC,20.8,27.2,,
GCGAAGAACGAGAAGGCCACUACAUGAGGAUCACCCAUGUCGUGGAGUAUUGGAGGAUAUCGUUCGGCGUCUCAUGAGGACAUA,4.95,5.22,,
GCGAUAACAUGAGGAUCACCCAUGUAUGUGGCGGGCCCUACGAGAAGGCCAUGUAACAAAUACAUGGAGGAUAUCGGAUGAGUU,,,153,26.6
GCGAUAUUGUAAGGAUAUACUCUGUGAUGAAGAGUAGAAGGUACUUACAUGAGGAUCACCCAUGUUUAACGUGAUACUAAUCGC,,,541,210
GCGAUUAAGUAGAAGGUACAAUAUAUAUCAUUGUAAGGAUAUACUUACAUGAGGAUCACCCAUGUUAAAGGAUAUAAUAAUCGC,,,9.08,8.98
GCGAUUGCGUAGAAGGUACAAUAUAUUUCAUUGUAAGGAUAUACUUACAUGAGGAUCACCCAUGUUAAAGGAUUUAGCAAUCGC,,,12.4,10.3
GCGAUUGCGUAGAAGGUACAAUUUAAUACAUUGUAAGGAUAUACUUACAUGAGGAUCACCCAUGUUAAUGGAAUUUGCAAUCGC,,,16.7,10.8
GCGAUUUUGUAAGGAUAUACACGAGUUUUAAGUGUAGAAGGUACUUACAUGAGGAUCACCCAUGUAUAAAUGUAUAAUGGUCGC,,,12.4,9.82
GCGCACUAAGUGAGGAUAUCGAUUUCUUUAAGGAUCGAGAAGGCACAUGAGGAUCACCCAUGUUUGACGUGCGC,16.9,14.5,,
GCGCAUUUAAGAUUUAUAUAAUUUUCAGAAGGUGAAUAGUCGACAUGAGGAUCACCCAUGUAAUUCAAGGAUAUGAUUUAGCGC,,,59.6,10.1
GCGGAACAUGAGGAUCACCCAUGUGGAGGGUGUAAAGGAUAUUAUAGAGAGAAGGUAGGGUAAGAAGGUUGCUGGG,,,843,763
GCGGGCCGCGCAGGAUAUACAGGGUACAUGAGGAUCACCCAUGUCCUUGGUGAGAUCAUUUGCCCGUAGAAGGGCGAGGGUCGG,44.3,114,,
GCGGGUAAAGCAGGAUAUCUAAUGUCACGGAAACAUGAGGAUCACCCAUGUAGAGAAGGGCUAAGUCAUACAAUUCGAAUUUGC,9.04,8.24,,
GCGUAAAAGAUCCUAUUUAUCUACAUGAGGAUCACCCAUGUGCAGGAUAUGCUAUAUUUAAUAUAGCAGAAGGGCAAUAACCGC,45.6,248,,
GCGUACAUAUCAGGAUAUCAUUGUAUUGUUUUACUCAGUGUAUACAUGAGGAUCACCCAUGUUCUUGAGAAGGGAUUACUACGC,15.1,14.1,,
GCGUAUUAGGUGUAGCUAGUCAUUCAAGAAGGGUGGAGAACAUGAGGAUCACCCAUGUAGUUUAUACAGGAUAUUGAUAUACGC,,,489,101
GCGUCAGAAUUAAUUGUGACAGGCAGAAGGCUAUAUCUUAUGUCAGACAUGAGGAUCACCCAUGUAGAGGAUAUGCAGUUACAC,10.6,17.9,,
GCGUCAGAAUUAAUUGUGACAUACAGAAGGCAAAAGUUAAGAUCAGACAUGAGGAUCACCCAUGUUGAGGAUAUGUAGAGAAUC,10.4,8.72,,
GCGUCAGAAUUAAUUGUGACAUACAGAAGGCAAUAUUAAGGUUAAGACAUGAGGAUCACCCAUGUUGAGGAUAUGUAGUGACGC,8.9,15.8,,
GCGUCGAGUGUGAGGAUAUGCUGGUCCUUGGAUCAGCAGAAGGCACAUGAGGAUCACCCAUGUGAAUACGAUGC,21.7,136,,
GCGUUCUUGUAGAAGGUACUUUCAACAUCUUAUAAACGCUAGACACAUGAGGAUCACCCAUGUUGUAAGGAUAUACAUGAACGC,,,11.3,10.9
GCGUUGUACGAGAAGGCCAAUACAUGAGGAUCACCCAUGUUAAGUUGUUUUGGAGGAUAUCGAUCAUCUACAAUAAUGCAACGC,6.74,6.03,,
GCGUUGUCAGGAUAUUAUCCGUGGACAAUAGUCAGACACGGUAAGAAGGGACAUGAGGAUCACCCAUGUCCUCA,17.6,27.1,,

Sequence,apparent Kd [1] [nM],apparent Kd [2] [nM],apparent Kd [3] [nM],apparent Kd [4] [nM]
GCUAAACAUGAGGAUCACCCAUGUACCGAUCACUAAGGAUAUGGGCGAAUAACGGCUCGGCCAGAAGGUAGAGAUG,,,66.9,81.8
GCUCGCGUCGGUUCGCUGGCCUGAGAGGAUAUCCACUGGCAUGUCGACAUGAGGAUCACCCAUGUGGAGAAGGCUCAGGAUAAA,311,552,,
GCUCGGCGUCAGAAGGCAGACGCGAAGCGCGUUUGAGGAUAUGACAUGAGGAUCACCCAUGUAGGUGUGCGAAAUUGUAAUCAC,301,309,,
GCUCGUCGUGGAAGAGCAAAAGGACAGGAUAUCGCUUAAACAUGAGGAUCACCCAUGUCCGUUAACGAGAAGGGUCGAAUAAAU,,,138,24.3
GCUCUACAUGAGGAUCACCCAUGUCCAUCCGCACGAGGAUAUGCAUGGGCGAAAGCUGGUGCAGAAGGCGUGGGAC,,,190,98.8
GCUGACGAUGUAGGAUAUCAGUAUAAUAAAUACUGAGAAGGACAUGAGGAUCACCCAUGUACUCAACGUCAGCAGAGGAAACUC,17.8,22.5,,
GCUGCAUAGGCAGGAUAUGCAAACAUGAGAUGAAAAUACAUCUCAUGUACAUGAGGAUCACCCAUGUAGAAGGGCCUGUGCAGU,14.9,15.5,,
GCUGCAUAGGCAGGAUAUGCAAUAAUUUGAAUAAAAUAUAACAAAUUAACAUGAGGAUCACCCAUGUAGAAGGGCCUGUGCAGU,17.5,19.4,,
GCUGCGCGAGGAUAUGCGGUUUGUGCUUUGGCCCAUGGCGUACAUGAGGAUCACCCAUGUAGAAGGCGUGUGGG,13.5,13.8,,
GCUGGACAAGGAUAUACAUAACGUGCUUCGGCACGAGAUCUACAUGAGGAUCACCCAUGUAGAAGGUGUCCAGC,14.8,29.2,,
GCUGUCGUAUGAGGAUAUGGUCAGCUUUGCUGACCAGAAGGCAUGUCAAUAGACAUGAGGAUCACCCAUGUAGUAAAGACAGCA,,,402,39
GCUGUGGCAUGAGGAUAUGGUCACCUUUGGUGACCAGAAGGCAUGUCAAUAGACAUGAGGAUCACCCAUGUAGUUAACACAGCA,,,561,42.4
GCUUCACAUGAGGAUCACCCAUGUUUUCGGAGUCGAGGAUAUGGUCACUGUAAACAGUGGCCAGAAGGCGAGGAGC,,,18.2,16.7
GCUUCUUAAUUUCAAACUUACGAUUCAGAAGGUGAAUUUUACACAUGAGGAUCACCCAUGUUACUCAAGGAUAUGAUUUGACUA,,,18.7,14
GGAAAACAUGAGGAUCACCCAUGUGAGGAUAUCGAUGUCCAGAGGGAGGUGCGGGACUCGAGAAGGCACUUGGA,34.2,82.8,,
GGAAAGCAAGGAUAUACAAACAAACAAACAAACAAAAGGGAACAUGAGGAUCACCCAUGUAGAAGGUGCAAACA,41.7,37.5,,
GGAAAUCAUGUAGGAUAUGCAUGGCGAAGCUACGCAGAAGGACAUGAGGAUCACCCAUGUUAGAGCGUCCGAGAAAGGAUGCAA,43.2,250,,
GGAACAACAUGAGGAUAUCGAUGAGUAUAGAGUCGAGAAGGCAUGUCAUAAGACAUGAGGAUCACCCAUGUAGUUACAAUACCA,,,1010,69.2
GGAAGACAAAGUCUUCCAUUACGAACAUGAGGAUCACCCAUGUAGGAUAUGCUUCUCAAAGAGAAGCAGAAGGACAUGUGUCUU,26.6,134,,
GGAAGAGUAGGAUAUACAUGAGGAUCACCCAUGUCCUGGAGAAGCAAUUCGAUAUCCUGUAGAAGGACUAAUCU,40,36.1,,
GGACAUGAGGAUCACCCAUGUCGAACAUGAGGAUCACCCAUGUAGGAUAUGCUACUCAAAGAGUAGCAGAAGGACAUGUGCCUU,53.7,51.2,,
GGACAUGUACAGAAGGGCAAUUUAUUUAUUGAUUAUUUAGUUCUGUUUUGCAGGAUAUGUAAAACAUGAGGAUCACCCAUGUCC,,,188,105
GGACAUGUCGUUUACAUGAGGAUCACCCAUGUCGAUGGACAUGAGGAUAUCGAUACGAAUCGUAUCGAGAAGGCAUGCAUGUCC,,,42.8,18.5
GGACAUUUACAGAAGGGCAAAUUUUUUAUUGAAUAUUUAGUUCUGUUUUGCAGGAUAUGUUUUACAUGAGGAUCACCCAUGUCC,,,79.9,30.6
GGACGACACAUUAACAUGAGGAUCACCCAUGUCUCUUGACAUGAGGAUAUGGAUCCUAAUUGGAUCCAGAAGGCAUGGUCGUCC,,,1130,93.5
GGACGGAAAGUGAGGAUAUGCUCUACCUCGGUAGAGCAGAAGGCACAUGAGGAUCACCCAUGUGAUUACUGUUC,25.5,184,,
GGACGGUUAGUGAGGAUAUGCUCUACCUCGGUAGAGCAGAAGGCACAUGAGGAUCACCCAUGUGAUAACUGUUC,18.6,21.8,,
